Assay results taken from ChEMBL document CHEMBL1155468, “Syntheses and evaluation of anticonvulsant profile and teratogenicity of novel amide derivatives of branched aliphatic carboxylic acids with 4-aminobenzensulfonamide” (J Med Chem, 2010).
Activity calls are given as the source filed them. The rule behind the calls is not given here.

How the values were obtained:
Mus musculus [1] = assay: Anticonvulsant activity in CF1 albino mouse assessed as inhibition of subcutaneous pentylenetetrazole-induced seizures at 30 mg/kg, ip after 0.5 hrs; assay type: functional, organism-based; parameters: dose 30 mg/kg
In short: (§1)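 Adult male CF no. 1 albino mice (18-25 g) dosed ip with compound suspended in 0.5% methylcellulose (0.01 mL/g). Convulsant: pentylenetetrazol dissolved in 0.9% saline as a 0.85% solution for mice, given subcutaneously.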

Mus musculus [2] = assay: Anticonvulsant activity in CF1 albino mouse assessed as inhibition of subcutaneous pentylenetetrazole-induced seizures at 100 mg/kg, ip after 0.5 hrs; assay type: functional, organism-based; parameters: dose 100 mg/kg; in short: as §1
Mus musculus [3] = assay: Anticonvulsant activity in CF1 albino mouse assessed as inhibition of subcutaneous pentylenetetrazole-induced seizures at 300 mg/kg, ip after 0.5 hrs; assay type: functional, organism-based; parameters: dose 300 mg/kg; in short: as §1
Mus musculus [4] = assay: Anticonvulsant activity in CF1 albino mouse assessed as inhibition of subcutaneous pentylenetetrazole-induced seizures at 30 mg/kg, ip after 4 hrs; assay type: functional, organism-based; parameters: dose 30 mg/kg; in short: as §1
Mus musculus [5] = assay: Anticonvulsant activity in CF1 albino mouse assessed as inhibition of subcutaneous pentylenetetrazole-induced seizures at 100 mg/kg, ip after 4 hrs; assay type: functional, organism-based; parameters: dose 100 mg/kg; in short: as §1
Mus musculus [6] = assay: Teratogenic effect in SWV mouse assessed as resorptions at 729 mg/kg, ip administered on morning of day 8 of gestation; assay type: toxicity, organism-based; parameters: dose 729 mg/kg, route intraperitoneal; details: in vivo
In short: (§2)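 SWV inbred mice: two-month-old nulligravid females mated overnight with males and checked for vaginal plugs next morning; gestation onset taken as 10 p.m. the previous night. On gestation day 8.5 each dam got one ip injection, 0.55–2.7 mmol/kg, in 25% aqueous Cremophor EL (vehicle controls dosed alike), 10 μL/g body weight. Litters and implants tallied; resorptions and live fetuses reported as counts with percentages.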

Mus musculus [7] = assay: Teratogenic effect in SWV mouse assessed as resorptions at 486 mg/kg, ip administered on morning of day 8 of gestation; assay type: toxicity, organism-based; parameters: dose 486 mg/kg, route intraperitoneal; details: in vivo; in short: as §2
Mus musculus [8] = assay: Teratogenic effect in SWV mouse assessed as resorptions at 294 mg/kg, ip administered on morning of day 8 of gestation; assay type: toxicity, organism-based; parameters: dose 294 mg/kg, route intraperitoneal; details: in vivo; in short: as §2
Mus musculus [9] = assay: Teratogenic effect in SWV mouse assessed as resorptions at 148 mg/kg, ip administered on morning of day 8 of gestation; assay type: toxicity, organism-based; parameters: dose 148 mg/kg, route intraperitoneal; details: in vivo; in short: as §2
Mus musculus [10] = assay: Teratogenic effect in SWV mouse assessed as fetuses with neural tube deffects at 486 mg/kg, ip administered on morning of day 8 of gestation; assay type: toxicity, organism-based; parameters: dose 486 mg/kg, route intraperitoneal; details: in vivo
In short: (§3)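 Two-month-old nulligravid SWV females were mated overnight and checked for vaginal plugs the next morning; gestation onset was set at 10 p.m. the previous night. On gestation day 8.5, each dam received a single ip injection (0.55-2.7 mmol/kg range) or vehicle (25% aqueous Cremophor EL) at 10 μL/g body weight. Litters were scored for implants, resorptions, live and dead fetuses, and fetuses with neural tube defects.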

Mus musculus [11] = assay: Teratogenic effect in SWV mouse assessed as fetuses with neural tube deffects at 294 mg/kg, ip administered on morning of day 8 of gestation; assay type: toxicity, organism-based; parameters: dose 294 mg/kg, route intraperitoneal; details: in vivo; in short: as §3
Mus musculus [12] = assay: Teratogenic effect in SWV mouse assessed as fetuses with neural tube deffects at 148 mg/kg, ip administered on morning of day 8 of gestation; assay type: toxicity, organism-based; parameters: dose 148 mg/kg, route intraperitoneal; details: in vivo; in short: as §3
Mus musculus [13] = assay: Teratogenic effect in SWV mouse assessed as live fetuses at 729 mg/kg, ip administered on morning of day 8 of gestation; assay type: toxicity, organism-based; parameters: dose 729 mg/kg, route intraperitoneal; details: in vivo; in short: as §2
Mus musculus [14] = assay: Teratogenic effect in SWV mouse assessed as live fetuses at 486 mg/kg, ip administered on morning of day 8 of gestation; assay type: toxicity, organism-based; parameters: dose 486 mg/kg, route intraperitoneal; details: in vivo; in short: as §2
Mus musculus [15] = assay: Teratogenic effect in SWV mouse assessed as live fetuses at 294 mg/kg, ip administered on morning of day 8 of gestation; assay type: toxicity, organism-based; parameters: dose 294 mg/kg, route intraperitoneal; details: in vivo; in short: as §3
Mus musculus [16] = assay: Teratogenic effect in SWV mouse assessed as live fetuses at 148 mg/kg, ip administered on morning of day 8 of gestation; assay type: toxicity, organism-based; parameters: dose 148 mg/kg, route intraperitoneal; details: in vivo; in short: as §3
Mus musculus [17] = assay: Anticonvulsant activity in CF1 albino mouse assessed as inhibition of maximal electroshock-induced seizures at 30 mg/kg, ip after 0.5 hrs; assay type: functional, organism-based; parameters: dose 30 mg/kg
In short: (§4)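 Test compounds suspended in 0.5% methylcellulose and given ip to adult male CF no. 1 albino mice (18-25 g) at 0.01 mL/g body weight before maximal electroshock challenge.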

Mus musculus [18] = assay: Anticonvulsant activity in CF1 albino mouse assessed as inhibition of maximal electroshock-induced seizures at 100 mg/kg, ip after 0.5 hrs; assay type: functional, organism-based; parameters: dose 100 mg/kg; in short: as §4
Mus musculus [19] = assay: Anticonvulsant activity in CF1 albino mouse assessed as inhibition of maximal electroshock-induced seizures at 300 mg/kg, ip after 0.5 hrs; assay type: functional, organism-based; parameters: dose 300 mg/kg; in short: as §4
Mus musculus [20] = assay: Anticonvulsant activity in CF1 albino mouse assessed as inhibition of maximal electroshock-induced seizures at 30 mg/kg, ip after 4 hrs; assay type: functional, organism-based; parameters: dose 30 mg/kg; in short: as §4
Mus musculus [21] = assay: Anticonvulsant activity in CF1 albino mouse assessed as inhibition of maximal electroshock-induced seizures at 300 mg/kg, ip after 4 hrs; assay type: functional, organism-based; parameters: dose 300 mg/kg; in short: as §4
Mus musculus [22] = assay: Anticonvulsant activity in CF1 albino mouse assessed as inhibition of subcutaneous pentylenetetrazole-induced seizures at 300 mg/kg, ip after 4 hrs; assay type: functional, organism-based; parameters: dose 300 mg/kg; in short: as §1
Mus musculus [23] = assay: Neurotoxicity in CF1 albino mouse assessed as motor impairment at 30 mg/kg, ip after 0.5 hrs; assay type: toxicity, organism-based; parameters: dose 30 mg/kg, route intraperitoneal; details: in vivo
Mus musculus [24] = assay: Neurotoxicity in CF1 albino mouse assessed as motor impairment at 100 mg/kg, ip after 0.5 hrs; assay type: toxicity, organism-based; parameters: dose 100 mg/kg, route intraperitoneal; details: in vivo
Mus musculus [25] = assay: Neurotoxicity in CF1 albino mouse assessed as motor impairment at 300 mg/kg, ip after 0.5 hrs; assay type: toxicity, organism-based; parameters: dose 300 mg/kg, route intraperitoneal; details: in vivo
Mus musculus [26] = assay: Neurotoxicity in CF1 albino mouse assessed as motor impairment at 30 mg/kg, ip after 4 hrs; assay type: toxicity, organism-based; parameters: dose 30 mg/kg, route intraperitoneal; details: in vivo
Mus musculus [27] = assay: Neurotoxicity in CF1 albino mouse assessed as motor impairment at 100 mg/kg, ip after 4 hrs; assay type: toxicity, organism-based; parameters: dose 100 mg/kg, route intraperitoneal; details: in vivo
Mus musculus [28] = assay: Neurotoxicity in CF1 albino mouse assessed as motor impairment at 300 mg/kg, ip after 4 hrs; assay type: toxicity, organism-based; parameters: dose 300 mg/kg, route intraperitoneal; details: in vivo
Rattus norvegicus [29] = assay: Anticonvulsant activity in po dosed rat assessed as inhibition of maximal electroshock-induced seizures
Rattus norvegicus [30] = assay: Anticonvulsant activity in Sprague-Dawley rat assessed as inhibition of maximal electroshock-induced seizures at 30 mg/kg, po after 1 hr
Rattus norvegicus [31] = assay: Anticonvulsant activity in Sprague-Dawley rat assessed as inhibition of maximal electroshock-induced seizures at 30 mg/kg, po after 2 hrs
Rattus norvegicus [32] = assay: Anticonvulsant activity in Sprague-Dawley rat assessed as inhibition of maximal electroshock-induced seizures at 30 mg/kg, po after 4 hrs
Mus musculus [33] = assay: Teratogenic effect in SWV mouse assessed as resorptions at 325 mg/kg, ip administered on morning of day 8 of gestation; assay type: toxicity, organism-based; parameters: dose 325 mg/kg, route intraperitoneal; details: in vivo
Mus musculus [34] = assay: Teratogenic effect in SWV mouse assessed as resorptions at 164 mg/kg, ip administered on morning of day 8 of gestation; assay type: toxicity, organism-based; parameters: dose 164 mg/kg, route intraperitoneal; details: in vivo
Mus musculus [35] = assay: Teratogenic effect in SWV mouse assessed as fetuses with neural tube deffects at 325 mg/kg, ip administered on morning of day 8 of gestation; assay type: toxicity, organism-based; parameters: dose 325 mg/kg, route intraperitoneal; details: in vivo
Mus musculus [36] = assay: Teratogenic effect in SWV mouse assessed as live fetuses at 325 mg/kg, ip administered on morning of day 8 of gestation; assay type: toxicity, organism-based; parameters: dose 325 mg/kg, route intraperitoneal; details: in vivo
Mus musculus [37] = assay: Teratogenic effect in SWV mouse assessed as live fetuses at 164 mg/kg, ip administered on morning of day 8 of gestation; assay type: toxicity, organism-based; parameters: dose 164 mg/kg, route intraperitoneal; details: in vivo
Rattus norvegicus [38] = organism: Rattus norvegicus; assay: Protective index, ratio of TD50 for rat to ED50 for maximal electroshock-induced rat seizure model
Rattus norvegicus [39] = assay: Neurotoxicity in Sprague-Dawley rat assessed as motor impairment at 30 mg/kg, po after 0.25 to 4 hrs; details: in vivo
Rattus norvegicus [40] = assay: Anticonvulsant activity in Sprague-Dawley rat assessed as inhibition of maximal electroshock-induced seizures at 30 mg/kg, po after 30 mins
Rattus norvegicus [41] = assay: Anticonvulsant activity in Sprague-Dawley rat assessed as inhibition of maximal electroshock-induced seizures at 30 mg/kg, po after 15 mins

Row | Structure (SMILES) | Activity (Mus musculus [1]) | Activity (Mus musculus [2]) | Activity (Mus musculus [3]) | Activity (Mus musculus [4]) | Activity (Mus musculus [5]) | Activity (Mus musculus [17]) | Activity (Mus musculus [18]) | Activity (Mus musculus [19]) | Activity (Mus musculus [20]) | Activity (Mus musculus [21]) | Activity (Mus musculus [22]) | Activity (Mus musculus [23]) | Activity (Mus musculus [24]) | Activity (Mus musculus [25]) | Activity (Mus musculus [26]) | Activity (Mus musculus [27]) | Activity (Mus musculus [28]) | ED50 (Rattus norvegicus [29]) [mg/kg] | Activity (Rattus norvegicus [30]) | also measured
1 | CCCC(C)C(=O)Nc1ccc(S(N)(=O)=O)cc1 (stereo not given) | inactive | inactive | inactive | inactive | inactive | inactive | inactive | Active | inactive | Active | inactive | Non-toxic | Non-toxic | Non-toxic | Non-toxic | Non-toxic | Non-toxic | 10.8 | Active | Activity (Mus musculus [6]): 92.5%; Activity (Mus musculus [7]): 58.3%; Activity (Mus musculus [8]): 34.8%; Activity (Mus musculus [9]): 10%; Activity (Mus musculus [10]): 17%; Activity (Mus musculus [11]): 5.6%; Activity (Mus musculus [12]): 3.2%; Activity (Mus musculus [13]): 7.5%; Activity (Mus musculus [14]): 41.7%; Activity (Mus musculus [15]): 65.2%; Activity (Mus musculus [16]): 90%; Activity (Rattus norvegicus [31]): Active; Activity (Rattus norvegicus [32]): Active
2 | CCCC(C(=O)Nc1ccc(S(N)(=O)=O)cc1)C(C)C (stereo not given) | inactive | inactive | inactive | inactive | inactive | inactive | inactive | Active | inactive | Active | inactive | Non-toxic | Non-toxic | Non-toxic | Non-toxic | Non-toxic | Non-toxic | 41.5 | Active | Activity (Mus musculus [33]): 35.4%; Activity (Mus musculus [34]): 10.3%; Activity (Mus musculus [35]): 2%; Activity (Mus musculus [36]): 64.6%; Activity (Mus musculus [37]): 100%; Ratio TD50/ED50 (Rattus norvegicus [38]): >12; Activity (Rattus norvegicus [39]): Non-toxic; Activity (Rattus norvegicus [40]): inactive; Activity (Rattus norvegicus [41]): inactive
